A selection: hits, their analogues and other compounds. The true share with any hit is near 3.4%.
CHT PAM: CHT positive allosteric modulators, primary screen, cell-based, membrane potential dye, choline EC20 | High affinity choline transporter 1 (Homo sapiens), Q9GZV3 | CHT-expressing cells; active compounds read high; LV-AA mutant CHT in HEK293 cells | B-score at 10 µM | 310,000 tested, 0.49% active;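 active = initial fluorescence not abnormally high and integrated response B-score, plate-corrected, over 3 SD above library mean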
Target sequence (Q9GZV3 whole entry, looked up): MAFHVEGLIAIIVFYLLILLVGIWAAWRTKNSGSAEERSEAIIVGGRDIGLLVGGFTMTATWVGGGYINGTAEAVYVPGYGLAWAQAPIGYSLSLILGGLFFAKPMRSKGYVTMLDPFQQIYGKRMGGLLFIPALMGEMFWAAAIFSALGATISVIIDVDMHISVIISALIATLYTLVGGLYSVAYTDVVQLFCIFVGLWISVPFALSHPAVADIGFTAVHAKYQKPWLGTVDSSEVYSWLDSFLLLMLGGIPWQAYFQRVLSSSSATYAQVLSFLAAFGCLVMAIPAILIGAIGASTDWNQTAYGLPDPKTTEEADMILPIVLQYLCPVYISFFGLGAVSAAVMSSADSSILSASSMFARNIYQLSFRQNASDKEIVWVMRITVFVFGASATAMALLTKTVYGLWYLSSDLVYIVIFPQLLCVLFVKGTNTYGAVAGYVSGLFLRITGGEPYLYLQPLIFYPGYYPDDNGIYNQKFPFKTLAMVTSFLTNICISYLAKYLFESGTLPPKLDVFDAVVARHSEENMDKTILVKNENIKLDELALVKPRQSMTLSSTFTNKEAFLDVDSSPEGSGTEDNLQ
VIM-2 inh: VIM-2 metallo-beta-lactamase inhibitors, primary screen, biochemical, epi-absorbance readout, Pseudomonas aeruginosa enzyme | purified VIM-2, nitrocefin hydrolysis, epi-absorbance fluorescence | inhibition, % at 5.6 µM | 290,000 tested, 0.89% active;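 active = inhibition above the mean of all tested compounds plus 3 SD, cutoff set per screening run, cut at about 7.5% in these data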;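 also: red hydrolysis product quenches plate fluorescence so inhibitors raise well fluorescence; 0% = enzyme with DMSO and 100% = DMSO without enzyme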
ANO1 activ: TMEM16A chloride channel activators or potentiators, primary screen, cell-based, HTS. Anoctamin-1 (Mus musculus), Q8BHY3. HEK293 TMEM16A/YFP-H148Q/I152L, iodide quench fluorescence; active compounds read low. B-score at 10 µM. 340,000 tested, 0.3% active. AID 623877, 2012;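 active = fluorescence-ratio B-score plate-corrected deviation score at least 3 library SD below zero, with starting fluorescence score within 5 deviations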;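 also: channel opened by trigger with iodide after compound preincubation; score built on the fluorescence ratio of max minus min over baseline; more negative score means more quench and so TMEM16A activation or potentiation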
TMEM16A inh: TMEM16A chloride channel inhibitors, primary screen, cell-based, HTS. 310,000 tested, 1.2% active. normalized B-score (activity score, 25-100; higher = stronger inhibition) at 10 µM. Anoctamin-1 (Mus musculus), Q8BHY3. HEK293 TMEM16A/YFP iodide influx fluorescence, ionomycin. AID 588511, 2011;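 active = ratio plate-corrected score three or more library SD toward inhibition, starting fluorescence score within five deviations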;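 also: score derived from kinetic fluorescence span divided by baseline fluorescence per well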
CHT block: inhibitors of human choline transporter CHT; CHT-expressing cells, membrane potential dye, choline response; active compounds read low; 310,000 tested, 0.86% active; AID 488975, 2010; B-score at 10 µM; High affinity choline transporter 1 (Homo sapiens), Q9GZV3;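 active = B-score over 3 SD under the library average, and starting fluorescence ratio not unusually high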;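 also: choline stimulus applied at its EC90 after an EC20 pre-addition; B-score computed on integrated fluorescence ratio after choline addition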
IMP-1 inhibitor: IMP-1 metallo-beta-lactamase inhibitors, primary screen, biochemical, epi-absorbance readout, Pseudomonas aeruginosa enzyme. metallo-beta-lactamase IMP-1 (Pseudomonas aeruginosa). 290,000 tested, 0.45% active. purified IMP-1, nitrocefin hydrolysis, epi-absorbance fluorescence. inhibition, % at 5.6 µM;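 active = inhibition above the mean plus 3 SD of all compounds in the same screening run, cut at about 4.5% in these data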;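 also: 0% = IMP-1 with DMSO and 100% = DMSO wells lacking enzyme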
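System: purified IMP-1; amount: IMP-1 0.2 nM before substrate addition; compound: single dose, 5.6 µM; times: 25 °C, 15 min preincubation, 25 min reaction; signal: Epi-absorbance via hydrolysed-nitrocefin quenching of white-plate fluorescence, 480/530 nm, EDTA stop; benchmarks: DMSO with and without IMP-1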
* marks the source's active call; other numbers are inactive results; i = inactive; nt = no result given.

SMILES | CHT PAM | VIM-2 inh | ANO1 activ | TMEM16A inh | CHT block | IMP-1 inhibitor
Cc1cc(/C=N/n2cnnc2)c(C)n1-c1ccccc1 | i | -3 | i | i | i | 2
O=C(c1ccc(F)cc1)N1CCC(C(=O)N2CCN(S(=O)(=O)c3cccc(Cl)c3)CC2)CC1 | i | nt | i | i | i | nt
CCN1CCN(C(=O)C(Cc2ccccc2)NC(=O)c2ccc(Cl)c(S(=O)(=O)N(C)C)c2)CC1 (stereo unspecified) | nt | nt | -46* | nt | nt | nt
COc1ccc(S(=O)(=O)N2CCCCCC2)cc1C(=O)OCC(=O)NC(C)(C)C | i | -2 | -4.7* | i | i | -2
COc1ccc(CCC(=O)Nc2nnc(C(F)(F)F)s2)cc1 | i | -3 | i | i | i | 8.7*
CCOc1cc(OCC)c(C(C)=O)cc1OCC | nt | nt | i | nt | nt | nt
O=C(Nc1cccc(Br)c1)c1cccc(OC(=S)N2CCOCC2)c1 | i | -1 | i | i | i | -1
COc1cc(/C=C2\SC(=S)N(C(C(=O)O)c3ccccc3)C2=O)ccc1O (stereo unspecified) | i | 7 | i | i | i | -5
O=S(=O)(c1ccc(NC(=S)NN=Cc2ccccc2O)cc1)N1CCCCC1 | nt | nt | i | nt | nt | nt
CC/C(=N\N=C(/CC)c1ccccc1N)c1ccccc1N | i | nt | i | i | i | nt
Nc1nc2ccccc2n1CCOc1ccccc1Cl | i | -4 | i | i | -14* | -5
COc1cccc(CNC(=O)c2ccc(C)c(S(=O)(=O)N3CCCCC3)c2)c1 | i | nt | i | i | i | nt
Cc1cccc(N(CC(N)=O)C2SC(=O)N(c3ccccc3)C2=O)c1 (stereo unspecified) | i | -2 | i | i | i | 6.6*
COc1ccc(CCN(C)C(=O)c2cnc(C)cn2)cc1OC | i | 2 | i | i | i | -1
CNC(=O)c1c(NC(=O)c2cccc(C)c2)sc2c1CCC2 | i | 2 | i | i | i | 4.7*
O=S(=O)([N-]c1nc2ccccc2nc1-[n+]1ccc(-c2ccncc2)cc1)c1ccccc1 | i | -2 | -5.3* | i | i | -1
N#CC1=C(N)SC(N)=C(C#N)C1Cc1ccccc1 | i | 0 | i | i | i | 2
O=C(Cn1cnc2ccccc21)NCc1ccccc1 | i | -5 | i | i | i | 0
COc1ccc(CC(=O)Nc2ccc(-c3cn4ccccc4n3)cc2)cc1 | i | -4 | i | i | i | -1
CCCn1c(=O)c2ccccc2n2c(SCc3nc4ccccc4s3)nnc12 | i | -3 | i | i | i | -1
CCO[C@@H]1OC(C(=O)O)=C[C@H](c2coc3ccccc3c2=O)[C@H]1CCCO | i | -2 | i | i | i | -3
Cc1cccc2c3nc4ccccc4nc3n(C)c12 | i | 9.7* | nt | i | i | -3
CCN(CC(=O)Nc1ccc(NC(C)=O)cc1)CC(=O)Nc1ccc(Cl)c(Cl)c1 | i | 0 | i | i | i | 5.9*
CCCn1c(C)nc2c(c1=O)c1nc3ccccc3nc1n2CCC1=CCCCC1 | i | 8.3* | i | i | i | -2
Cc1noc(C)c1NC(=O)Nc1ccc2c(c1)C(=O)N([C@H](C)CO)C[C@H](C)[C@@H](CN(C)S(=O)(=O)c1ccccc1)O2 | nt | nt | i | nt | nt | nt
SMILES | CHT PAM | VIM-2 inh | ANO1 activ | TMEM16A inh | CHT block | IMP-1 inhibitor
O=C(COC(=O)Cn1[nH]c(=O)c2ccccc2c1=O)NNC(=O)c1ccccc1 | nt | nt | i | nt | nt | nt
CCCCN(C(=O)C1CC(=O)N(c2ccc(CC)cc2)C1)c1c(N)n(CCC)c(=O)[nH]c1=O (stereo unspecified) | nt | nt | i | nt | nt | nt
COc1ccc(CC(=O)Nc2cccc(-c3csc(C)n3)c2)cc1 | i | -2 | i | i | i | 0
C[n+]1ccccc1/C=C/c1c(F)cccc1F | i | 3 | i | i | i | 0
N=C1/C(=C/c2coc3ccccc3c2=O)C(=O)N=C2SC(c3ccco3)=NN12 | i | -1 | i | i | i | 6.8*
CCCCC1=CC2=C(c3ccco3)C(=O)C(C)(OC(=O)c3ccc(OC)cc3)C(=O)C2=CN1C1CCCC1 (stereo unspecified) | i | nt | nt | i | -7* | nt
COCCNC(=O)c1c[nH]c2ccc(S(=O)(=O)N(C)c3ccc(C)c(C)c3)cc2c1=O | i | -5 | i | i | i | -2
COc1ccc(/C=N/NC(=O)CSc2nnc(CCCc3ccc(OC)c(C)c3)o2)cc1 | i | 0 | i | 100* | i | -1
O=C(NC(NNc1ccc([N+](=O)[O-])cc1)(C(F)(F)F)C(F)(F)F)c1ccc(F)cc1 | i | -2 | i | 100* | i | -4
O=C(NC(Nc1nc2ccc([N+](=O)[O-])cc2s1)(C(F)(F)F)C(F)(F)F)c1cccnc1 | i | -2 | i | 100* | i | -2
C/C(=C\C(=O)c1ccccc1)Nc1ccc(Br)c(Cl)c1 | i | nt | i | 25* | i | nt
COC(=O)C1CCC(=S)N1C(=O)c1ccccc1 (stereo unspecified) | i | 1 | i | i | i | 20*
Cc1ccc(S(=O)(=O)N2CCNC(=O)CC2)cc1 | i | -7 | i | i | i | -1
CCn1cc(/C=C(\NC(=O)c2ccc(OC)c(OC)c2)C(=O)NCCCN2CCOCC2)c2ccccc21 | nt | -1 | -43* | nt | nt | 0
Cc1ccc(N=Cc2c(O)c3ccccc3n(C)c2=O)cc1 | i | 3 | i | i | i | -1
CCC(=O)Nc1sc2c(c1C#N)CCC2 | i | -2 | i | i | i | -2
CCOC(=O)Cc1cc(=O)n2[nH]cc(-c3ccc(Cl)cc3)c2n1 | i | -4 | i | i | i | -5
OC(CN1CCCCC1)Cn1c2ccccc2c2ccccc21 (stereo unspecified) | i | 0 | i | i | i | 1
CCOC(=O)c1c(NC(=O)CSc2nnc(-c3c[nH]c4ccccc34)n2C)sc2c1CCCC2 | i | -3 | -21* | i | i | -3
O=C1C2C(c3ccccc3)C=CC(c3ccccc3)C2C(=O)N1c1cccnc1 (stereo unspecified) | i | 1 | i | i | i | 6.2*
CCCCCOc1ccc(Br)cc1CSC(=N)N | nt | -1 | -7.7* | nt | nt | -4
CC(C)N(C(=O)c1nn(C)c2c1CSc1ccccc1-2)C1CCCCC1 | i | -3 | i | 25* | i | -3
COC(=O)c1cc(S(=O)(=O)NCCc2ccc(SC)cc2)c[nH]1 | i | -1 | i | i | i | 34*
CCOC(=O)c1c(S(=O)(=O)NCC(=O)Nc2cccc(C)c2)c(C)n(C)c1C | i | 0 | i | i | i | -1
